Screening data deposited in PubChem by several laboratories.
This is a sample that favours compounds with a hit; in the whole collection about 2.6% have one here.
TAAR1 antagonist: human TAAR1 antagonists, primary screen, Fluo-8 calcium fluorescence, CHO RD-HGA16 cells; inhibition, % at 3 µM; AID 624466, 2012; Trace amine-associated receptor 1 (Homo sapiens), Q96RJ0; 360,000 tested, 1.5% active; antagonist;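 active = inhibition above a per-plate cutoff, the mean inhibition of test compounds on that plate plus 3 SD, cut at about 49% in these data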;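 note: 0% = DMSO plus EC80 beta-PEA response and 100% = DMSO alone without agonist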
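Test system: RD-HGA16 CHO cells with stable hTAAR1 and Gα16 / Probe or stimulus: EC80 β-phenethylamine stimulus / Times: seeding 17-24 h prior, 75-min 37 °C, 30-min RT dye loading / Detection: Fluo-8 calcium-sensitive fluorescence / Read-out basis: % inhibition scaled between DMSO and EC80 PEA controls / Repeats: singlicate, one well per test compound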
VLA-4 inh: inhibition in human VLA-4 binding assay, primary screen, VLA-4 allosteric modulator project, MLPCN library, flow cytometry, VLA-4 expressing cells; inhibition, % (about 7 µM as worked out from the volumes in the protocol); ligand binding flow cytometry; Integrin alpha-4 (Homo sapiens), P13612; 330,000 tested, 0.2% active; in the data active = inhibition above about 50%
Target sequence (P13612 whole entry, looked up): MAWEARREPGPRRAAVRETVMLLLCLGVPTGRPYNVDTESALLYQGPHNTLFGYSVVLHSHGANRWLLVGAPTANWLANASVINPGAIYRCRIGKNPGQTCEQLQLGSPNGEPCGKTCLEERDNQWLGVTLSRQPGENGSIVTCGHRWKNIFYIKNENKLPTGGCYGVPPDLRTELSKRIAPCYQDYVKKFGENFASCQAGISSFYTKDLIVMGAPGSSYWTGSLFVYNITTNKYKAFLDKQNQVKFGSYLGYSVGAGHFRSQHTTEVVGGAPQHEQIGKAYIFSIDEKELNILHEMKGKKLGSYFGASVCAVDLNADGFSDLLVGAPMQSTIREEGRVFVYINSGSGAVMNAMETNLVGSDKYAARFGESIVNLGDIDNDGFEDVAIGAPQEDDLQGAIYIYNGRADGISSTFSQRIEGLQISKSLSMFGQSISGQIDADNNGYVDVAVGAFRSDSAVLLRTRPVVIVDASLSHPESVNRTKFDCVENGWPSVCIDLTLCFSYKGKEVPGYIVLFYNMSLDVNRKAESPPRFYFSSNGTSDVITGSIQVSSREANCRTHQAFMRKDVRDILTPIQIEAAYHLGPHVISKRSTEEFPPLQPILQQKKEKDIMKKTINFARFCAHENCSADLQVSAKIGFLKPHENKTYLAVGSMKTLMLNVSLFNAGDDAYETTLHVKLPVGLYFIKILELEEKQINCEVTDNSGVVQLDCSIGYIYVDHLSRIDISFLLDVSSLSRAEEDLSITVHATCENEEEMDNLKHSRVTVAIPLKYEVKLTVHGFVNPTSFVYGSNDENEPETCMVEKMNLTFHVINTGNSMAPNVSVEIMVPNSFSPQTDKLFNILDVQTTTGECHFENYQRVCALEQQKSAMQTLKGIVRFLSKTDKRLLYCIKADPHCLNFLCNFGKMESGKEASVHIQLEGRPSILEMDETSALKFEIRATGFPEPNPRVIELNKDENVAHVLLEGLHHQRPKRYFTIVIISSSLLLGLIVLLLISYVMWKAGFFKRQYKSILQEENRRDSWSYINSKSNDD
Rce1 inhib: yeast Rce1p protease inhibitors, primary screen, biochemical, fluorescence, cell-free homogeneous. CAAX prenyl protease 2 (Saccharomyces cerevisiae (strain ATCC 204508 / S288c)), Q03530. yeast membranes, quenched prenylated peptide cleavage fluorescence. calls only. 290,000 tested, 0.27% active. AID 2563, 2010;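 active = fall in fluorescence gain of 50% or more versus controls, with final raw signal at or below 3038400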;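 note: plate controls were neutral control wells for no effect and wells lacking membranes for full effect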
Platelet DG rel: inhibitors of platelet dense granule secretion, primary screen, cell-based, MLPCN, human platelets; human platelet-rich plasma, SFLLRN dense granule ATP release, luminescence; inhibition, %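 (compounds screened at 7.5 µM in platelet-rich plasma)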; 300,000 tested, 0.22% active; AID 1663, 2009;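 active = mean replicate score, as percent of positive control, at or above 50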
TAAR1 agonist: human TAAR1 agonists, primary screen, Fluo-8 calcium fluorescence, CHO RD-HGA16 cells. Trace amine-associated receptor 1 (Homo sapiens), Q96RJ0. vehicle wells 0%, saturating PEA agonist 100%. activation, % at 3 µM. 360,000 tested, 0.99% active;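 active = activation above the mean activation of all test compounds in the run plus 3 SD, cut at about 38% in these data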
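Benchmarks: low control DMSO, high control PEA (EC100); System: CHO RD-HGA16 cells carrying human TAAR1 plus Gα16; Detection: Fluo-8 fluorescence, 5 s baseline then 140 s kinetic read; Schedule: 17-24 h plating, Fluo-8 75 min 37 °C, 30 min RT; Read-out basis: % activation from peak over basal fluorescence ratio, DMSO-to-PEA scaled.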
An asterisk follows results filed as active; i = inactive; x = no result given; + = active, no number.

SMILES	TAAR1 antagonist	VLA-4 inh	Rce1 inhib	Platelet DG rel	TAAR1 agonist
CC(=O)Nc1c2c(nn1-c1ccccc1C)CS(=O)(=O)C2	9	-14	i	2	0
COc1ccc(C(=O)NCCc2cccc(Cl)c2)cc1OC1CCN(C(C)=O)CC1	4	-12	i	-2	2
CCN(CC)c1ccc(C(=O)O)cc1	9	12	i	-1	4
CCOC(=O)c1c(S(=O)(=O)NCCc2ccccc2)c(C)n(C)c1C	-18	16	i	-1	39*
COC(=O)CC1C(=O)NCCN1C(=O)CSc1nnnn1-c1ccc(Cl)cc1 (centres undefined)	8	6	i	1	8
OC1(c2ccc(Cl)cc2)CCN(Cc2cn[nH]c2-c2ccc(F)cc2)CC1	-7	7	i	17	41*
CCOC(=O)c1c(C2COc3ccccc3O2)csc1NC(=O)c1ccccc1 (centres undefined)	10	4	+	4	4
CN(c1cccc(Cl)c1)S(=O)(=O)c1cccc(C(=O)Nc2nc3ccccc3[nH]2)c1	61*	-5	i	5	12
COc1ccccc1-c1cc(NC=O)c2ncc(-c3cccc(C(C)=O)c3)n2c1	50*	x	x	x	16
CN(c1ccccc1C(=O)NC1CC2CCC1C2)S(=O)(=O)c1ccccc1 (centres undefined)	-3	-4	i	-4	3
COc1ccc(NC(=S)N2CCCC(c3nc4ccc(C)cc4[nH]3)C2)cc1 (centres undefined)	-7	7	i	2	0
O=C(COC(=O)c1cc(-c2cccs2)nn1-c1ccccc1)Nc1ccc(F)c([N+](=O)[O-])c1	49*	14	i	3	7
COc1ccc(C(=O)N=c2nc3ccccn3s2)cc1	9	3	i	50*	2
COc1cccc2[nH]c3c(N4CCN(Cc5ccc6c(c5)OCO6)CC4)ncnc3c12	11	3	+	12	6
Nc1nnc(SCC(=O)OCC(=O)Nc2ccc(Br)cc2F)s1	-4	-7	i	-7	11
Cc1cccc(C(=O)Nc2oc(-c3ccccc3)cc2C#N)c1	49*	0	i	12	5
COc1ccc(NC(=O)/C(C#N)=C/c2ccc(Sc3nncn3C)c([N+](=O)[O-])c2)cc1	-5	52*	i	-10	0
Cc1ccc(OCCn2cnc3c2c(=O)n(C)c(=O)n3C)cc1	-8	-1	i	2	0
COc1cc(C(=O)OCCCc2cc3ccccc3c(=O)o2)cc(OC)c1OC	3	5	x	x	4
CC(NCC(O)COC1CCC(C(C)(C)C)CC1)c1ccccc1 (centres undefined)	1	1	x	-1	44*
CN(C)S(=O)(=O)c1ccc(-c2csc(N/N=C/c3ccco3)n2)cc1	79*	0	i	2	30
O=C(Nc1ccccc1C(=O)O)c1cc(S(=O)(=O)N2CCCCC2)c(Cl)cc1Cl	-54	28	i	1	-6
COCCCn1c(=O)c2sccc2n(Cc2ccc(C)cc2)c1=O	-1	16	i	-12	3
COc1ccc(Cl)cc1NC(=O)c1cc(S(=O)(=O)N2CCCC2)cn1C	-11	9	i	63*	0
CCCCCCCCCC[N+](C)(C)CC/C=C1/c2ccccc2Sc2ccc(Cl)cc21	x	8	+	1	x
SMILES	TAAR1 antagonist	VLA-4 inh	Rce1 inhib	Platelet DG rel	TAAR1 agonist
CCN1CCN(Cc2nc3c(c(=O)[nH]c(=O)n3C)n2Cc2ccccc2Cl)CC1	-20	15	i	65*	3
O=c1c2ccc(F)cc2sn1-c1ccccc1	8	x	x	x	49*
CCC/C(=C1/c2ccccc2C(=O)N1c1ccccc1)c1ccc2[nH]ccc2c1	58*	5	x	x	0
OC(COc1ccc(Cl)cc1)CN1CCC(Cc2ccccc2)CC1 (centres undefined)	8	13	i	3	41*
O=C(Nc1cccc(Cl)c1)Nc1nccs1	4	8	i	6	31
CCOc1ccc(-c2c(C(=O)N/N=C/c3c[nH]c4ccccc34)nnn2-c2nonc2N)cc1	53*	2	i	5	4
COc1ccc(NC(=O)COC(=O)Cc2cccs2)cc1OC	-25	-1	i	-2	1
COc1ccc(CO/N=C/c2c(C)[nH]c(=O)[nH]c2=O)cc1	8	-5	i	72*	5
COc1ccc(CCNC(=O)c2cc(-c3ccncc3)nc3ccc(S(=O)(=O)N4CCOCC4)cc23)cc1OC	-9	3	i	-1	2
C(=N\Nc1nc(Nc2ccccc2)nc(Nc2ccccc2)n1)/c1ccncc1	-1	-1	i	-4	2
O=C(O)c1ccc(N/N=C/c2ccc(-c3ccccc3)cc2)cc1	18	x	i	-2	2
COC(=O)Cc1nnn2c1[C@@H](C)[C@@H](c1ccccc1Br)OC[C@H](C)C2	-17	x	x	x	0
COc1ccc(NC(=O)c2cnn(-c3ccccc3)c2C)cc1	-5	2	i	59*	4
COc1ccc(-c2cc(C(=O)NNC(=S)NC(=O)c3c(-c4ccccc4)noc3C)[nH]n2)cc1	-21	6	i	-2	3
COc1ccc(CCNC(=O)c2cc(S(=O)(=O)N3CCOCC3)cn2C)cc1OC	2	0	i	51*	0
CC(C)Cn1c(N)cc(=O)n(C)c1=O	-11	61*	i	-3	3
Cc1[nH]c(=S)c(C#N)c(C)c1CCC#N	-8	8	i	76*	16
CCS(=O)(=O)Nc1c(C(=O)O)[nH]c2ccccc12	-9	10	+	7	7
NC(=O)c1nsc(C(=O)N(Cc2ccccc2F)C(C(=O)NCC2CCCO2)c2ccc(F)cc2)c1N (centres undefined)	22	-7	i	1	9
COc1cc(-c2cc(C(=O)N(C)Cc3ccccc3)c3ccccc3n2)cc(OC)c1OC	47	0	i	0	5
O=CN(Cc1nc2ccccc2[nH]1)c1ccc(C(=O)O)cc1	0	x	x	x	0
CCN(CC)c1ccc2cc(-c3nc4ccccc4n3C)c(=O)oc2c1	55*	11	i	5	28
Cc1c2cc(O)c(=O)cc-2oc2cc(O)c(O)cc12	29	-50	i	6	205*
